Data published in publication PMC10872613 (Journal of immunology (Baltimore, Md. : 1950), 2024).
pIC50, pKi: −log10 of the molar value. “Also recorded” adds a separate entry of the source. Where two headings read alike, the source gives them in different places.

Tests used:
[1] = system: bovine pancreatic trypsin; conditions: concentrations up to 200 μM; cited from earlier work
[2] = system: CP activation by heparin-induced immune complexes; assay: CP activation by heparin-induced immune complexes in whole blood; assay type: cell-based, human; conditions: highest concentration examined (series 1,000 – 10 μM)
Procedure, shortened: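 Healthy-donor whole blood was anticoagulated with ACD (1.4 mL per 8.6 mL blood). It was preincubated 30 min at room temperature with buffer, test compound (1000–10 μM) or B. miyamotoi FbpA-C/FbpB-C control proteins (100 μg/mL). Anti-PF4/heparin antibody KKO (50 μg/mL), PF4 (25 μg/mL) and heparin (1 U/mL) were then added, 30 min at 37 °C. Plasma was quenched with 10 mM EDTA, and C5a was measured by sandwich ELISA.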

[3] = system: lectin pathway (LP); assay: LP ELISA; assay type: biochemical, human; conditions: 100 μM A1, C1q-depleted serum, mannan-coated plates
[4] = molecular target: T1, C1s (Homo sapiens, UniProt P09871); assay: Cleavage of C2 by C1s; assay type: biochemical
T1 sequence (P09871 16-437 limits assumed): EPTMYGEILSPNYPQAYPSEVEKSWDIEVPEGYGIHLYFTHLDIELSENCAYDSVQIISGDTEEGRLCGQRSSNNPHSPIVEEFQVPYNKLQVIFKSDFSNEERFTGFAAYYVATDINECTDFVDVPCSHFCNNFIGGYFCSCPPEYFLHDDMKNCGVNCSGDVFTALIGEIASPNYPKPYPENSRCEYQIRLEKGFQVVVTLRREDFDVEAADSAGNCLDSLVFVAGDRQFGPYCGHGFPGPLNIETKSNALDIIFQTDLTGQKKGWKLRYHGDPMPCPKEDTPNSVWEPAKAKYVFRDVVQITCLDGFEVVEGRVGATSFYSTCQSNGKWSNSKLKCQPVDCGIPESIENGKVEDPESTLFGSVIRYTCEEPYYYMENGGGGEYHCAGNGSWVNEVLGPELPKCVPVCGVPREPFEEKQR
T1 sequence (P09871 438-688 limits assumed): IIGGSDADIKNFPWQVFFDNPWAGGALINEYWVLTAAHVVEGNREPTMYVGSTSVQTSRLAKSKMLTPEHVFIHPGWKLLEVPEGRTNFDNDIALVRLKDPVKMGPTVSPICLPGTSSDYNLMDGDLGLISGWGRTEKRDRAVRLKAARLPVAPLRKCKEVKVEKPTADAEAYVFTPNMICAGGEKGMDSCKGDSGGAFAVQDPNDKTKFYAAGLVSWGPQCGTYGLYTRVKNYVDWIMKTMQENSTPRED
Procedure, shortened: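 Serum-derived activated C1s (6.25 nM) was mixed with a two-fold test compound series (100–1.56 μM) in HBS++ and C2 was added (0.5 mg/mL stock), 1 h at 37 °C. Products were separated by SDS-PAGE with Coomassie staining. C2b band density was corrected for total C2 and normalized to a C1s + C2 control. Triplicates were fit to a four-parameter dose-response model.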

[5] = Aqueous solubility; assay type: physicochemical; conditions: water
[6] = system: Factor Xa; assay: Factor Xa chromogenic ZGR assay; assay type: biochemical; conditions: inhibitor 0 to 226 μM
Procedure, shortened: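 Buffer: 50 mM HEPES pH 7.4, 140 mM NaCl, 0.025% Tween-20, 5% DMSO, with 0.59 mM DTNB indicator. Thiol release was read chromogenically in microplates.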

[7] = molecular target: T2, mouse C1s-2SP (Mus musculus, UniProt Q8CG14); assay: Mouse C1s-2SP chromogenic ZGR assay; assay type: biochemical
T2 sequence (Q8CG14 357-423 limits assumed): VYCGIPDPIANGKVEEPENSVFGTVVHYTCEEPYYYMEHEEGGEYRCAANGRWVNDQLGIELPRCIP
T2 sequence (Q8CG14 438-688 limits assumed): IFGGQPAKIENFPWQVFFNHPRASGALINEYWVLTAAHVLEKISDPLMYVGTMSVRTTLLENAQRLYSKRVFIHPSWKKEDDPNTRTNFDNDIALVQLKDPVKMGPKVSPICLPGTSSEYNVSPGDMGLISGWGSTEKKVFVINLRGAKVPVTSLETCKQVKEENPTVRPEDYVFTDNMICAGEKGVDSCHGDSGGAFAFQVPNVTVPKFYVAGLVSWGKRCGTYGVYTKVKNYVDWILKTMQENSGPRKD
Procedure, shortened: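 Recombinant mouse C1s-2SP (2.5 nM) was tested at 25 °C in 50 mM HEPES pH 7.4, 140 mM NaCl, 0.005% Tween-20, 5% DMSO, 0.44 mM DTNB. ZGR initial velocities were measured at four substrate levels (~2.3–9.4 x Km) and five inhibitor levels (0–~8.4 x Ki). Triplicate data were globally fit to a competitive inhibition model.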

[8] = molecular target: T3, C1r purified from human serum (Homo sapiens, UniProt P00736); assay: C1r chromogenic ZGR assay; assay type: biochemical
T3 sequence (P00736 18-463 limits assumed): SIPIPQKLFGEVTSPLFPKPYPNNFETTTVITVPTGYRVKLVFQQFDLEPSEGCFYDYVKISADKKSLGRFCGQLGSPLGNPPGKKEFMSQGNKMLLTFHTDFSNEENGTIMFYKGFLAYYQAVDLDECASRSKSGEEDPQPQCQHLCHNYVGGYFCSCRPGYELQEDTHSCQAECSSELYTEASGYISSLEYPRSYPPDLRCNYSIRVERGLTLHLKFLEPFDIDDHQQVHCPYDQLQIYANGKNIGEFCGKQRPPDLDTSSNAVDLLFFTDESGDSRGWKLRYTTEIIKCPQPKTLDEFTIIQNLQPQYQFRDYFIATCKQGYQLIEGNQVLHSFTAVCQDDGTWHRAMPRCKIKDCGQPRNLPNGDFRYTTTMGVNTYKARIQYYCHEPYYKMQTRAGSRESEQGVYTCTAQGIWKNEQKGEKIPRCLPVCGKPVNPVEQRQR
T3 sequence (P00736 464-705 limits assumed): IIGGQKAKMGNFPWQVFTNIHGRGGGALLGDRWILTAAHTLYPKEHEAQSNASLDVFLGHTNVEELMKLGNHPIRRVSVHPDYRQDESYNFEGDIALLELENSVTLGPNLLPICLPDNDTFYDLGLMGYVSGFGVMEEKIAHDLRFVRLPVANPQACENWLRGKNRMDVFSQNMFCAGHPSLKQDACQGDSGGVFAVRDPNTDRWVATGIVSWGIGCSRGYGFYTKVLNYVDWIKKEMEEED
Procedure, shortened: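 Human serum-derived C1r (10 nM) at 25 °C in 50 mM HEPES pH 7.4, 140 mM NaCl, 0.005% Tween-20, 10% DMSO, with 0.44 mM DTNB as indicator. Initial velocities of Z-Gly-Arg-thiobenzyl ester (ZGR) hydrolysis were read at four ZGR levels (~0.1–0.7 x Km) × five inhibitor levels (0–~0.8 x Ki) in microplates. Data (n = 3) were globally fit to a competitive inhibition model.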

[9] = molecular target: T4, C1s-2SP (Homo sapiens, UniProt P09871); assay: C1s-2SP chromogenic ZGR cleavage assay; assay type: biochemical; conditions: for C1s-2SP activity (initial velocity of ZGR cleavage): 100 μM compound, single-concentration screen, compared with mean of library; for loss of activity compared to A1: Ki against human C1s-2SP relative to A1
T4 sequence (P09871 357-423 limits assumed): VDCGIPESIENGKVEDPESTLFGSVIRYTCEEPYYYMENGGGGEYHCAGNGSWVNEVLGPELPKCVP
T4 sequence (P09871 438-688 limits assumed): T1 sequence (P09871 438-688 limits assumed)
Procedure, shortened: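 Recombinant human C1s-2SP was expressed in E. coli BL21(DE3), purified by denaturing IMAC, refolded in glutathione redox buffer and isolated by gel filtration. The enzyme (2.4 nM) was run at 25 °C in 50 mM HEPES pH 7.4, 140 mM NaCl, 0.005% Tween-20, 5% DMSO, 0.44 mM DTNB. ZGR initial velocities were read on a 4×5 grid (~0.2–1.2 x Km; inhibitor 0–~2.6 x Ki), n = 3, with a global competitive fit.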

[10] = molecular target: T5, C1s purified from human serum (Homo sapiens, UniProt P09871); assay: Native C1s chromogenic ZGR assay; assay type: biochemical
T5 sequence (P09871 16-437 limits assumed): T1 sequence (P09871 16-437 limits assumed)
T5 sequence (P09871 438-688 limits assumed): T1 sequence (P09871 438-688 limits assumed)

[11] = system: classical pathway (CP); assay: CP-specific ELISA; assay type: biochemical, human; conditions: for C4b deposition (CP activity): 100 μM compound, single-concentration screen, 2% human serum
Procedure, shortened: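 Wells coated with human IgM received 2% (v/v) complement-preserved human serum with a two-fold test compound series (100–3.1 μM) in HBS++ plus 0.1% gelatin, 1 h at 37 °C. After TBS-T washes, deposited C4b was detected with mouse anti-C4b mAb and HRP anti-mouse IgG. Signals were normalized to uninhibited and serum-free controls. Triplicates were fit to a four-parameter dose-response model.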

[12] = system: Cathepsin-G; assay: Cathepsin G chromogenic assay; assay type: biochemical, human; conditions: inhibitor 0 to 29.4 μM; data not shown
Procedure, shortened: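 Cathepsin G (9.5 nM) was assayed at 25 °C with inhibitor 0–29.4 μM and fixed 0.92 mM succinyl-Ala-Ala-Pro-Phe-p-nitroanilide (ε400 = 12.3 mM−1 cm−1). Buffer: 50 mM HEPES pH 7.4, 140 mM NaCl, 0.025% Tween-20, 20.7% DMSO. Microplate chromogenic read-out.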

[13] = molecular target: thrombin (Homo sapiens, UniProt P00734); assay: Thrombin chromogenic ZGR assay; assay type: biochemical
Procedure, shortened: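 Serum-purified activated thrombin (2.7 nM) was assayed at 25 °C in 50 mM HEPES pH 7.4, 140 mM NaCl, 0.005% Tween-20, 5% DMSO with 0.59 mM DTNB. Initial ZGR hydrolysis rates were measured at four ZGR levels (~Km–9 x Km) × five inhibitor levels (0–~3.4 x Ki). Triplicate data were globally fit to a competitive inhibition model.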

[14] = system: Neutrophil Elastase; assay: Neutrophil elastase chromogenic assay; assay type: biochemical, human; conditions: inhibitor 0 to 29.4 μM
Procedure, shortened: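 Neutrophil elastase purified from human sputum (6.9 nM) was run at 25 °C with inhibitor 0–29.4 μM and fixed 52 μM methoxysuccinyl-Ala-Ala-Pro-Val-p-nitroanilide (ε400 = 12.3 mM−1 cm−1). Buffer: 50 mM HEPES pH 7.4, 140 mM NaCl, 0.05% Tween-20. Microplate chromogenic read-out.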

[15] = recombinant human C1s-2SP, competitive inhibition model

N=C(N)Nc1ccc(C(=O)O)cc1 [4-guanidinobenzoic acid]
inhibition of trypsin [1]: failed to inhibit trypsin

N=C(N)c1ccc(N2CCN(c3ccccc3)CC2)nc1 [A1, 6-(4-phenylpiperazin-1-yl)pyridine-3-carboximidamide]
inhibition of C5a generation [2]: ~ 75%
activity against the LP [3]: relatively weak activity against the LP compared to the CP
pIC50 [4]: ~4.07
solubility [5]: ≥ 10 mM
inhibition of Factor Xa [6]: did not inhibit
pKi [7]: 4.61
pKi [8]: 3.07
selectivity C1s over C1r ([8]; ratio of Ki values): ~ 145 fold
pKi [9]: 5.07
pKi [10]: 5.24
C4b deposition (CP activity) [11]: reduced C4b deposition to less than two standard deviations below the mean; also recorded: essentially complete inhibition of C4b deposition
pIC50 ([11]; CP ELISA, C4b deposition, A1 100 – 3.1 μM): 4.66
inhibition of Cathepsin-G [12]: did not inhibit
pKi [13]: 4.29
inhibition of Neutrophil Elastase [14]: did not inhibit

O=C(COC(=O)Cn1cnc2scc(-c3cccs3)c2c1=O)Nc1ccc(O)cc1 [B5]
C4b deposition (CP activity) [11]: reduced C4b deposition to less than two standard deviations below the mean

I.NC(N)=NCc1ccc(CN2CCc3ccccc32)cc1 [D4]
C1s-2SP activity (initial velocity of ZGR cleavage) [9]: failed to inhibit C1s enzyme activity

COc1ccc(CCNC(N)=NCc2ccc(OCCC(C)C)c(OC)c2)cc1.I [D10]
C1s-2SP activity (initial velocity of ZGR cleavage) [9]: failed to inhibit C1s enzyme activity

Cl.Cl.NC(N)=NCCCN(Cc1ccc(-c2ccccc2)cc1)S(=O)(=O)CCCN=C(N)N [F2]
C1s-2SP activity (initial velocity of ZGR cleavage) [9]: failed to inhibit C1s enzyme activity

COc1cccc(Oc2ccc(CN=C(N)Nc3ccccc3)cn2)c1.I [H1]
C1s-2SP activity (initial velocity of ZGR cleavage) [9]: failed to inhibit C1s enzyme activity

O=C(CSc1ncnc2sc(-c3ccccc3)cc12)NC(Cc1c[nH]c2ccccc12)C(=O)O (stereo not drawn) [H9]
C1s-2SP activity (initial velocity of ZGR cleavage) [9]: failed to inhibit C1s enzyme activity

N=C(N)c1ccc(N2CCN(c3cccc(F)c3)CC2)nc1 [meta-fluorine A1 analog]
pKi [9, 15]: 4.71

Cc1cccc(N2CCN(c3ccc(C(=N)N)cn3)CC2)c1 [meta-methyl A1 analog]
pKi [9, 15]: 4.65

N=C(N)c1ccc(N2CCN(c3ccc(Cl)cc3)CC2)nc1 [para-chlorine A1 analog]
loss of activity compared to A1 [9]: > 10 fold

N=C(N)c1ccc(N2CCN(c3ccc(F)cc3)CC2)nc1 [para-fluorine A1 analog]
loss of activity compared to A1 [9]: > 10 fold

N=C(N)c1cccnc1 [pyridine-3-carboximidamide, reference compound]
inhibition of C1s ([10]; concentrations approaching ~375 μM, data not shown): failed to detect such inhibition
